From ChEMBL document CHEMBL2417469, “Synthesis of novel analogs of 2-pyrazoline obtained from [(7-chloroquinolin-4-yl)amino]chalcones and hydrazine as potential antitumor and antimalarial agents” (Eur J Med Chem, 2013)

Assays:
Type in all cases: functional
SK-MEL-2 = assay: Cytotoxicity against human SK-MEL-2 cells after 48 hrs by SRB assay; conditions: SK-MEL-2, 48 h
In short: (§1)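 NCI 60-cell-line screen. Cells preincubated 24 h at 37 °C, 5% CO2; time-zero plates TCA-fixed. Compounds dissolved in DMSO and tested at five concentrations (100, 10, 1.0, 0.1, 0.01 µM) for 48 h continuous exposure. Adherent cells fixed with cold TCA (10% final), then SRB stained; absorbance at 515 nm. GI50, TGI and LC50 calculated from growth relative to time-zero and untreated controls.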

U-251 = assay: Cytotoxicity against human U251 cells after 48 hrs by SRB assay; conditions: U-251, 48 h
In short: (§2)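 NCI 60-cell screen. Cells grew 24 h (37 °C, 5% CO2) before compound was added. Compounds were in DMSO and diluted in medium with gentamicin, then tested at five levels (100, 10, 1.0, 0.1, 0.01 µM) with 48 h continuous exposure. Adherent cells were fixed with TCA (10% final) and stained with 0.4% SRB, absorbance read at 515 nm. A time-zero plate was included. LC50 is the concentration giving 50% loss of protein relative to time zero.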

CAKI-1 = assay: Cytotoxicity against human Caki1 cells after 48 hrs by SRB assay; conditions: CAKI-1, 48 h; in short: as §1
UACC-62 = assay: Cytotoxicity against human UACC62 cells after 48 hrs by SRB assay; conditions: UACC-62, 48 h; in short: as §2
HCT-116 = assay: Cytotoxicity against human HCT116 cells after 48 hrs by SRB assay; conditions: HCT-116, 48 h; in short: as §1
MDA-MB-468 = assay: Cytotoxicity against human MDA-MB-468 cells after 48 hrs by SRB assay; conditions: MDA-MB-468, 48 h; in short: as §1
SK-OV-3 = assay: Cytotoxicity against human SKOV3 cells after 48 hrs by SRB assay; conditions: SK-OV-3, 48 h; in short: as §1
Malme-3M = assay: Cytotoxicity against human MALME-3M cells after 48 hrs by SRB assay; in short: as §1
IGROV-1 = assay: Cytotoxicity against human IGROV1 cells after 48 hrs by SRB assay; conditions: IGROV-1, 48 h; in short: as §1
SK-MEL-5 = assay: Cytotoxicity against human SK-MEL-5 cells after 48 hrs by SRB assay; conditions: SK-MEL-5, 48 h; in short: as §1
M14 = assay: Cytotoxicity against human M14 cells after 48 hrs by SRB assay; conditions: M14, 48 h; in short: as §1
Plasmodium falciparum = assay: Antimalarial activity against Plasmodium falciparum NF54 infected in human serum at 20 ug/ml after 48 hrs by fluorometric method
In short: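 Asynchronous P. falciparum NF54 at 1.5–2% parasitemia, 5% hematocrit in RPMI with 10% human serum, exposed 48 h at 37 °C under 90% N2/5% CO2/5% O2 at the stated concentration; parasite DNA stained with ethidium bromide after proteinase K lysis; viability % = (Flu treated − medium)/(Flu untreated − medium) ×100; triplicate.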

COLO 205 = assay: Cytotoxicity against human COLO205 cells after 48 hrs by SRB assay; conditions: COLO 205, 48 h; in short: as §1
SN12C = assay: Cytotoxicity against human SN12C cells after 48 hrs by SRB assay; in short: as §1
T47D = assay: Cytotoxicity against human T47D cells after 48 hrs by SRB assay; in short: as §2
RPMI-8226 = assay: Cytotoxicity against human RPMI8226 cells after 48 hrs by SRB assay; conditions: RPMI-8226, 48 h; in short: as §1
A549 = assay: Cytotoxicity against human A549/ATCC cells after 48 hrs by SRB assay; conditions: A549, 48 h; in short: as §1
NCI-H522 = assay: Cytotoxicity against human NCI-H522 cells after 48 hrs by SRB assay; conditions: NCI-H522, 48 h; in short: as §1
NCI/ADR-RES = assay: Cytotoxicity against human NCI/ADR-RES cells after 48 hrs by SRB assay; in short: as §1
SF-539 = assay: Cytotoxicity against human SF539 cells after 48 hrs by SRB assay; conditions: SF-539, 48 h; in short: as §1
HCC 2998 = assay: Cytotoxicity against human HCC2998 cells after 48 hrs by SRB assay; conditions: HCC 2998, 48 h; in short: as §1
BT-549 = assay: Cytotoxicity against human BT549 cells after 48 hrs by SRB assay; conditions: BT-549, 48 h; in short: as §1
SF-268 = assay: Cytotoxicity against human SF268 cells after 48 hrs by SRB assay; conditions: SF-268, 48 h; in short: as §1
SF-295 = assay: Cytotoxicity against human SF295 cells after 48 hrs by SRB assay; conditions: SF-295, 48 h; in short: as §1
NCI-H226 = assay: Cytotoxicity against human NCI-H226 cells after 48 hrs by SRB assay; conditions: NCI-H226, 48 h; in short: as §1
HT-29 = assay: Cytotoxicity against human HT-29 cells after 48 hrs by SRB assay; conditions: HT-29, 48 h; in short: as §1
NCI-H460 = assay: Cytotoxicity against human NCI-H460 cells after 48 hrs by SRB assay; conditions: NCI-H460, 48 h; in short: as §1
MDA-MB-435 = assay: Cytotoxicity against human MDA-MB-435 cells after 48 hrs by SRB assay; conditions: MDA-MB-435, 48 h; in short: as §1
SR = assay: Cytotoxicity against human SR cells after 48 hrs by SRB assay; in short: as §2
LOX IMVI = assay: Cytotoxicity against human LOXIMVI cells after 48 hrs by SRB assay; in short: as §1
HCT-15 = assay: Cytotoxicity against human HCT15 cells after 48 hrs by SRB assay; conditions: HCT-15, 48 h; in short: as §1
RXF 393 = assay: Cytotoxicity against human RXF393 cells after 48 hrs by SRB assay; conditions: RXF 393, 48 h; in short: as §1
KM12 = assay: Cytotoxicity against human KM12 cells after 48 hrs by SRB assay; conditions: KM12, 48 h; in short: as §1
OVCAR-8 = assay: Cytotoxicity against human OVCAR8 cells after 48 hrs by SRB assay; conditions: OVCAR-8, 48 h; in short: as §1
[1] = read-out: LC50 (the source's name)

How did the GI50 (SK-MEL-2) turn out when COc1cc(C2CC(c3cccc(Nc4ccnc5cc(Cl)ccc45)c3)=NN2C=O)cc(OC)c1OC (configuration not stated) was run?
Its GI50 is 730 nM.

What about the LC50 (SK-MEL-2) of the same molecule?
The LC50 was 50100 nM.

What about the GI50 (U-251) of the same molecule?
The GI50 was 450 nM.

And the CC50 (U-251; [1])?
The CC50 was greater than 100000 nM.

What about the GI50 (CAKI-1) of the same molecule?
The GI50 was 550 nM.

What about the LC50 (CAKI-1) of the same molecule?
The LC50 was 12100 nM.

What about the GI50 (UACC-62) of the same molecule?
The GI50 was 720 nM.

And the CC50 (UACC-62; [1])?
The CC50 was 84000 nM.

What about the GI50 (HCT-116) of the same molecule?
The GI50 was 400 nM.

And the LC50 (HCT-116)?
Its LC50 is 6710 nM.

What about the GI50 (MDA-MB-468) of the same molecule?
Its GI50 is 300 nM.

And the LC50 (MDA-MB-468)?
The LC50 was 23300 nM.

And the GI50 (SK-OV-3)?
Its GI50 is 1400 nM.

And the LC50 (concentration killing 50% of cells) (SK-OV-3)?
Its LC50 (concentration killing 50% of cells) is greater than 100000 nM.

What about the GI50 (Malme-3M) of the same molecule?
Its GI50 is 810 nM.

And the LC50 (Malme-3M)?
Its LC50 is greater than 100000 nM.

And the GI50 (IGROV-1)?
Its GI50 is 3290 nM.

And the LC50 (concentration killing 50% of cells relative to time zero) (IGROV-1)?
The LC50 (concentration killing 50% of cells relative to time zero) was greater than 100000 nM.

What about the GI50 (SK-MEL-5) of the same molecule?
Its GI50 is 420 nM.

And the LC50 (concentration killing 50% of cells present at time zero) (SK-MEL-5)?
Its LC50 (concentration killing 50% of cells present at time zero) is 23500 nM.

And the GI50 (M14)?
Its GI50 is 350 nM.

What about the CC50 (M14; [1]) of the same molecule?
Its CC50 is 57500 nM.

And the inhibition at 20 µg/mL (Plasmodium falciparum)?
Its inhibition at 20 µg/mL is 24.6%.

And the GI50 (COLO 205)?
Its GI50 is 640 nM.

And the LC50 (COLO 205)?
The LC50 was greater than 100000 nM.

And the GI50 (SN12C)?
The GI50 was 780 nM.

What about the LC50 (50% net cell kill relative to time zero) (SN12C) of the same molecule?
The LC50 (50% net cell kill relative to time zero) was greater than 100000 nM.

And the GI50 (T47D)?
Its GI50 is 650 nM.

What about the LC50 (concentration giving 50% cell kill relative to time zero) (T47D) of the same molecule?
Its LC50 (concentration giving 50% cell kill relative to time zero) is 69300 nM.

And the GI50 (RPMI-8226)?
The GI50 was 8830 nM.

And the LC50 (concentration killing 50% of cells) (RPMI-8226)?
Its LC50 (concentration killing 50% of cells) is greater than 100000 nM.

What about the GI50 (A549) of the same molecule?
Its GI50 is 660 nM.

What about the CC50 (A549; [1]) of the same molecule?
Its CC50 is greater than 100000 nM.

And the GI50 (NCI-H522)?
The GI50 was 750 nM.

And the CC50 (NCI-H522; [1])?
Its CC50 is greater than 100000 nM.

What about the GI50 (NCI/ADR-RES) of the same molecule?
The GI50 was 1360 nM.

And the CC50 (NCI/ADR-RES; [1])?
Its CC50 is greater than 100000 nM.

And the GI50 (SF-539)?
The GI50 was 810 nM.

What about the CC50 (SF-539; [1]) of the same molecule?
Its CC50 is 55500 nM.

And the GI50 (HCC 2998)?
The GI50 was 2160 nM.

What about the LC50 (HCC 2998) of the same molecule?
The LC50 was greater than 100000 nM.

What about the GI50 (BT-549) of the same molecule?
The GI50 was 390 nM.

And the LC50 (50% net cell kill vs time zero) (BT-549)?
Its LC50 (50% net cell kill vs time zero) is 4610 nM.

And the GI50 (SF-268)?
The GI50 was 2550 nM.

What about the LC50 (SF-268) of the same molecule?
The LC50 was greater than 100000 nM.

And the GI50 (SF-295)?
Its GI50 is 380 nM.

And the LC50 (SF-295)?
The LC50 was greater than 100000 nM.

And the GI50 (NCI-H226)?
Its GI50 is 2200 nM.

What about the LC50 (50% lethal concentration) (NCI-H226) of the same molecule?
Its LC50 (50% lethal concentration) is greater than 100000 nM.

What about the GI50 (HT-29) of the same molecule?
Its GI50 is 400 nM.

And the LC50 (HT-29)?
Its LC50 is 4990 nM.

And the GI50 (NCI-H460)?
The GI50 was 420 nM.

And the LC50 (NCI-H460)?
Its LC50 is greater than 100000 nM.

And the GI50 (MDA-MB-435)?
The GI50 was 220 nM.

What about the LC50 (MDA-MB-435) of the same molecule?
Its LC50 is greater than 100000 nM.

And the GI50 (SR)?
The GI50 was 340 nM.

What about the LC50 (SR) of the same molecule?
Its LC50 is greater than 100000 nM.

What about the GI50 (LOX IMVI) of the same molecule?
Its GI50 is 710 nM.

And the LC50 (LOX IMVI)?
Its LC50 is greater than 100000 nM.

And the GI50 (HCT-15)?
Its GI50 is 550 nM.

What about the LC50 (concentration killing 50% of cells relative to time zero) (HCT-15) of the same molecule?
Its LC50 (concentration killing 50% of cells relative to time zero) is greater than 100000 nM.

And the GI50 (RXF 393)?
Its GI50 is 1540 nM.

What about the LC50 (concentration killing 50% of cells) (RXF 393) of the same molecule?
Its LC50 (concentration killing 50% of cells) is 73400 nM.

And the GI50 (KM12)?
Its GI50 is 500 nM.

What about the LC50 (concentration killing 50% of cells) (KM12) of the same molecule?
The LC50 (concentration killing 50% of cells) was greater than 100000 nM.

And the GI50 (OVCAR-8)?
The GI50 was 2060 nM.

What about the LC50 (50% net cell kill) (OVCAR-8) of the same molecule?
Its LC50 (50% net cell kill) is greater than 100000 nM.
